In brackets after ≈: the same amount, converted by molar mass. Activity calls are given as the source filed them. The rule behind the calls is not given here.

Series [1] concerns Mus musculus. As to the kind of experiment: Ex-vivo cardioprotective activity in BL6 mouse LAD ligation ischemic heart failure model assessed as change in infarct size at 10 uM, sc administered as infusion at 24 hrs post LAD ligation for 28 days relative to control. It counts as functional, organism-based. Put shortly: (§1)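 Permanent LAD ligation in 12-week-old WT BL6 mice under intraperitoneal ketamine (100 mg/kg) and xylazine (10 mg/kg). Starting within 24 h, agents in PBS pH 7.4 at 10 µM were infused by mini-osmotic pump at 6 µL per d for 28 d. Controls were vehicle-infused WT mice and cardiac P2X4R-overexpressing transgenic mice. Infarct size was taken after heart-function measurement, from formalin-fixed, paraffin 4-µm Masson's trichrome sections, as infarct length over endocardial plus epicardial circumference. One-way ANOVA with Newman-Keuls test.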

In series [2] the test system is Mus musculus. As to the kind of experiment: Ex-vivo cardioprotective activity in BL6 mouse LAD ligation ischemic heart failure model assessed as left ventricular rate of pressure change in isolated heart at 10 uM, sc administered as infusion at 24 hrs post LAD ligation for 28 days (reference value: 6156 +/- 356 mmHg/s). It counts as functional. Put shortly: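 LAD-ligated BL6 mice were infused via mini-osmotic pump with 10 µM in PBS pH 7.4 at 6 µL per day for 28 days. Isolated working hearts then ejected buffered perfusate against a constant 56 mmHg hydrostatic afterload, and LV +dP/dt was recorded. Mean ± SEM against vehicle-infused controls; one-way ANOVA with Newman-Keuls.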

Series [3] relates to Mus musculus. Description: Cardioprotective activity in mouse overexpressing clasequestrin assessed as prevention of LV wall thinning at 10 uM, sc administered as infusion for 2 weeks. It counts as functional, organism-based. A digest of the protocol: (§2)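 CSQ-overexpressing mice with heart failure, 2-week infusion (n=5). Outcome is LV septal and posterior wall thickness versus normal-saline-infused CSQ mice. Values are mean ± standard error.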

In series [4] the test system is Mus musculus. Description: Cardioprotective activity in BL6 mouse LAD ligation ischemic heart failure model assessed as change in infarct size at 10 uM, sc administered as infusion at 24 hrs post-LAD ligation for 1 month relative to control. The format is functional, organism-based. Put shortly:
as §1

The subject of series [5] is Mus musculus. Description: Cardioprotective activity in mouse overexpressing clasequestrin assessed as increase in fractional shortening at 10 uM, sc administered as infusion for 2 weeks relative to control. It counts as functional, organism-based.
The test system of series [6] is Mus musculus. As to the kind of experiment: Cardioprotective activity in BL6 mouse LAD ligation ischemic heart failure model assessed as fractional shortening at 10 uM, sc administered as infusion at 24 hrs post LAD ligation for 28 days by echocardiography (reference value: 17.33 +/- 1.36%). It counts as functional.
The subject of series [7] is Mus musculus. As to the kind of experiment: Cardioprotective activity in mouse overexpressing clasequestrin assessed as increase in fractional shortening at 3.3 uM, sc administered as infusion for 2 weeks relative to control. The format is functional, organism-based.
The species entered for series [8] is Mus musculus. Description: Agonist activity at P2XR receptor in wild type BL6 mouse cardiac ventricular myocytes assessed as increase in contraction shortening. A digest of the protocol:
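Adult wild-type murine cardiac ventricular myocytes; contraction shortening recorded at basal control, during drug exposure and after washout. Data are mean ± standard error (13 or 8 myocytes per agent).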

Series [9] can be described thus: Aqueous solubility of the compound after 1 hr. The format is physicochemical. To be noted: buffer. Put shortly: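 Excess solid stirred in water, supernatant removed and lyophilized; solubility calculated from the mass of solid recovered.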
The nature of series [10]: Chemical stability of the compound in aqueous medium at pH 1 at 50 degC after 24 hrs by HPLC analysis. It counts as physicochemical. To be noted: buffer, pH 1, 24 h. A digest of the protocol:
(§3)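 Incubation for 24 h in aqueous medium at pH 1 or pH 11, 50°C, and checked for hydrolysis.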

For another series, the system named is Liver. Description: Metabolic stability of the compound in mouse liver microsomes by HPLC analysis. It counts as ADME, Microsome. Put shortly:
(§4)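 Incubation with mouse or rat liver microsomes at 37°C for 24 h, and checked for hydrolysis.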

For another series, the system named is Plasma. Description: Metabolic stability of the compound in rat plasma at 1.09 mM by HPLC analysis. To be noted: 1090 µM. It counts as ADME, cell-free. Put shortly:
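Incubation with rat plasma at 37°C for 24 h, and checked for hydrolysis.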

The test system of series [11] is Mus musculus. Description: Cardioprotective activity in mouse overexpressing clasequestrin assessed as increase in LV septal wall thickness during systole at 10 uM, sc administered as infusion for 2 weeks relative to control. It counts as functional, organism-based. Put shortly:
as §2

Series [12] in a line: Chemical stability of the compound in aqueous medium at pH 11 at 50 degC after 24 hrs by HPLC analysis. The format is physicochemical. To be noted: buffer, pH 11, 24 h. A digest of the protocol: as §3
Series [13] concerns Mus musculus. As to the kind of experiment: Cardioprotective activity in mouse overexpressing clasequestrin assessed as increase in LV posterior wall thickness during diastole at 10 uM, sc administered as infusion for 2 weeks relative to control. The format is functional, organism-based. A digest of the protocol:
as §2

Series [14] concerns Mus musculus. As to the kind of experiment: Cardioprotective activity in mouse overexpressing clasequestrin assessed as increase in LV posterior wall thickness during systole at 10 uM, sc administered as infusion for 2 weeks relative to control. The format is functional, organism-based. A digest of the protocol: as §2
The subject of the next series is Liver microsomes. As to the kind of experiment: Metabolic stability of the compound in rat liver microsomes by HPLC analysis. It counts as ADME, Microsome. A digest of the protocol:
as §4
On the technique in general: Liver microsomes are vesicles of endoplasmic reticulum, rich in cytochrome P450 enzymes.

Series [15] deals with Mus musculus. Description: Cardioprotective activity in mouse overexpressing clasequestrin assessed as LV septal wall thickness at 10 uM, sc administered as infusion for 2 weeks (reference value: 0.45 +/- 0.007 mm). The format is functional.
The test system of series [16] is Mus musculus. Description: Cardioprotective activity in mouse overexpressing clasequestrin assessed as LV posterior wall thickness at 10 uM, sc administered as infusion for 2 weeks (reference value: 0.45 +/- 0.007 mm). The format is functional.

For the compound `Nc1nc(I)nc2c1ncn2[C@H]1[C@H](O)[C@H](O)[C@]2(CP(=O)(O)O)C[C@H]12`, the outcome in the series with Mus musculus [1], in the series with Mus musculus [3], in the series on Mus musculus [4] and in the series on Mus musculus [5] was inactive. Besides, in the series on Mus musculus [2], the Activity came out at 6581 mmHg/s.
In the case of `CCOP(=O)(OCC)OC[C@@]12C[C@@H]1[C@@H](n1cnc3c(N)nc(Cl)nc31)[C@H](O)[C@@H]2O`, the Activity in the series with Mus musculus [6] amounted to 24.71%; in the series on Mus musculus [2], 6711 mmHg/s. For the same compound, the result in the series with Mus musculus [1], with Mus musculus [4] and with Mus musculus [4] (tested as the 2H-labelled form) was inactive.
As for `[2H]C([2H])(OP(=O)(O)O)[C@@]12C[C@@H]1[C@@H](n1cnc3c(N)nc(Cl)nc31)[C@H](O)[C@@H]2O`, the Activity with Mus musculus [6] worked out at 23.06%.
In the case of `CCOP(=S)(OCC)OC[C@@]12C[C@@H]1[C@@H](n1cnc3c(N)nc(Cl)nc31)[C@H](O)[C@@H]2O`, the result with Mus musculus [4] was inactive.
As for `CC(C)OP(=O)(OC[C@@]12C[C@@H]1[C@@H](n1cnc3c(N)nc(Cl)nc31)[C@H](O)[C@@H]2O)OC(C)C`, the Activity in the series on Mus musculus [6] came to 25.77%. Further, in the series with Mus musculus [4], the outcome was inactive.
`[2H]C([2H])(OP(=O)(OCC)OCC)[C@@]12C[C@@H]1[C@@H](n1cnc3c(N)nc(Cl)nc31)[C@H](O)[C@@H]2O`: the Activity in the series with Mus musculus [6] came to 21.48%.
In the case of `Nc1nc(Cl)nc2c1ncn2[C@H]1[C@H](O)[C@H](O)[C@]2(CCP(=O)(O)O)C[C@H]12`, the result with Mus musculus [7], in the series filed under Mus musculus [8] and with Mus musculus [5] was Active.
Take `CC(C)(C)OP(=O)(OC[C@@]12C[C@@H]1[C@@H](n1cnc3c(N)nc(Cl)nc31)[C@H](O)[C@@H]2O)OC(C)(C)C`: the results for the Activity in the series on Mus musculus [6] and in the series on Mus musculus [2] were 24.07% and 6681 mmHg/s, respectively. Further, the result in the series with Mus musculus [1] and with Mus musculus [4] was inactive.
On to `CCOP(=S)(OCC)SC[C@@]12C[C@@H]1[C@@H](n1cnc3c(N)nc(Cl)nc31)[C@H](O)[C@@H]2O`, for which the Activity in the series on Mus musculus [6] is given as 24.76%. The outcome in the series on Mus musculus [4] was inactive.
For `CCOP(=O)(C[C@@]12C[C@@H]1[C@@H](n1cnc3c(N)nc(I)nc31)[C@H](O)[C@@H]2O)OCC` the same measures were 23.05% and “inactive”.
With `Nc1nc(Cl)nc2c1ncn2[C@@H]1C2CC2(COP(=O)(O)O)[C@@H](O)[C@H]1O` (single isomer, unassigned), the Activity in the series with Mus musculus [6] is listed as 22.14%; in the series on Mus musculus [2], 6508 mmHg/s. In addition, the outcome in the series on Mus musculus [1] and with Mus musculus [4] was inactive. Moreover, in the series filed under Mus musculus [8], the result was Active.
On to `CCOP(=O)(OCC)SC[C@@]12C[C@@H]1[C@@H](n1cnc3c(N)nc(Cl)nc31)[C@H](O)[C@@H]2O`, for which, in the series with Mus musculus [6], the Activity was determined as 24.31%. In the series with Mus musculus [4], the outcome was inactive.
As to `CCOP(=O)(C[C@@]12C[C@@H]1[C@@H](n1cnc3c(N)nc(Cl)nc31)[C@H](O)[C@@H]2O)OCC`, the result in the series with Mus musculus [1] and with Mus musculus [4] was inactive. Moreover, the Activity in the series with Mus musculus [2] is recorded as 5946 mmHg/s. The same compound showed a solubility in series [9] of 60 mM (≈ 25.9 mg/mL).
As to `CC(C)OP(=O)(CC[C@@]12C[C@@H]1[C@@H](n1cnc3c(N)nc(Cl)nc31)[C@H](O)[C@@H]2O)OC(C)C`, the Stability result (in [10]; in the series on Liver; with Plasma; in series [12]; with Liver microsomes) was “Stable” throughout. In addition, the outcome in the series with Mus musculus [11], in the series with Mus musculus [13] and in the series with Mus musculus [14] was Active. In series [9], this compound had a solubility of 7.25 mM (≈ 3.44 mg/mL).
As for `Nc1nc(Cl)nc2c1ncn2[C@H]1[C@H](O)[C@H](O)[C@]2(CSP(=O)(O)O)C[C@H]12`, the Activity in the series with Mus musculus [15] was determined as 0.492 mm; in the series with Mus musculus [16] it was 0.493 mm; with Mus musculus [2], 6553 mmHg/s. Besides, the outcome in the series on Mus musculus [1] and in the series with Mus musculus [4] was inactive.
With `Nc1nc(Cl)nc2c1ncn2[C@H]1[C@H](O)[C@H](O)[C@]2(COP(=O)(O)O)C[C@H]12`, the result in the series with Mus musculus [4] (tested as the 2H-labelled form) was inactive.

For orientation: solubility means how much of the substance goes into solution per volume. Read a high solubility as a readily soluble substance.

For the origin of these results see ChEMBL document CHEMBL2311265, “5'-Phosphate and 5'-phosphonate ester derivatives of (N)-methanocarba adenosine with in vivo cardioprotective activity” (J Med Chem, 2013).
